Assay outcomes (PubChem BioAssay)
Sampled rows, rich in hits. Any-hit rate of the full collection: about 1.8%.
NPY1 pot ag: potentiators or agonists of human neuropeptide Y receptor Y1. NPY-Y1 expressing cells, potentiator/agonist activation. AID 1304. 220,000 compounds, 0.37% hits. P25929. activation, % at 3.6 µM; in the data active = activation above about 33%, passing the limit was not always enough;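 also: cells stimulated with NPY at EC10 then isoproterenol at EC100; 0% = low agonist plus stimulus and 100% = saturating agonist plus stimulus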
Target sequence (P25929 whole entry, looked up): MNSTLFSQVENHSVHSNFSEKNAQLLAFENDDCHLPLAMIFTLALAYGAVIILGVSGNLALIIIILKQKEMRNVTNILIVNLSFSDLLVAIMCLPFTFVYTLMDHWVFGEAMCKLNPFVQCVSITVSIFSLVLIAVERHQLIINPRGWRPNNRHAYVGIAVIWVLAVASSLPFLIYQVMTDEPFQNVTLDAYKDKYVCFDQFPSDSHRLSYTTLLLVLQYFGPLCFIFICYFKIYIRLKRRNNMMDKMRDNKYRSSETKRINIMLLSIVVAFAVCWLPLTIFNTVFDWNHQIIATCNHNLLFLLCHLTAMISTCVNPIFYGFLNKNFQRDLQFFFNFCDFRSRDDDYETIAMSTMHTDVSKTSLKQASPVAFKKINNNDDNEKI
NPY-Y2 antag: NPY-Y2 (human) receptor antagonism; 140,000 compounds, 0.99% hits; inhibition, % at 2.7 µM; NPY-Y2 expressing cells, antagonist mode; in the data active = inhibition above about 17%;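 also: 0% = vehicle with agonist challenge and 100% = reference antagonist with challenge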
Target sequence (P49146 whole entry, looked up): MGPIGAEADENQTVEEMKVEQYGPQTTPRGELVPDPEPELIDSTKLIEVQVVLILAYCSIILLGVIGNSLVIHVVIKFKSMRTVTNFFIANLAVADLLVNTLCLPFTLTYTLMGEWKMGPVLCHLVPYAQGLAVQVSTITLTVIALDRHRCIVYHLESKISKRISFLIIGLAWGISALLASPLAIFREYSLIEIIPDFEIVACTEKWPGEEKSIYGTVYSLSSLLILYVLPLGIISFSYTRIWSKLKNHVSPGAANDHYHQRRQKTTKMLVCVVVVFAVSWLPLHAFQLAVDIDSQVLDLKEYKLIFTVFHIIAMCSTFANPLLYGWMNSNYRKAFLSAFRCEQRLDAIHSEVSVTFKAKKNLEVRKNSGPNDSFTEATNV
NPY-Y2 PAM-ag: human NPY-Y2 potentiation or agonism, primary screen; P49146; cells expressing NPY-Y2, potentiator/agonist read-out; activation, % at 3.6 µM; 220,000 compounds, 0.45% hits; AID 1359; in the data active = activation above about 27%;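 also: cells stimulated with NPY near EC25 plus isoproterenol at EC100; 0% = vehicle plus submaximal agonist and 100% = vehicle plus saturating agonist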
NPY-Y1 antag: blocks the human neuropeptide Y Y1 receptor; 200,000 compounds, 1% hits; P25929; inhibition, % at 3.6 µM; HEK293-CNG Y1 cells, membrane potential fluorescence; NPY at EC95, then isoproterenol;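 active = inhibition above the campaign mean inhibition of all tested compounds plus 3 SD, cut at about 20% in these data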;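 also: 0% = DMSO wells given NPY plus isoproterenol and 100% = isoproterenol alone without NPY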
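System: HEK293 cells with Y1 receptor plus CNG channel / Probe or stimulus: NPY 25 nM then isoproterenol 1 µM plus Ro 20-1724 25 µM / Compound: one concentration, 3.6 µM, in 0.4% DMSO / Schedule: compound incubation 1 h at room temperature, readout 45 min post-stimulation / Measured by: membrane potential fluorescence / Read-out: % inhibition of NPY effect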
NPY-Y1 pot conf: confirmation of human NPY-Y1 receptor potentiators or agonists; shares compounds with NPY1 pot ag; cell-based NPY-Y1 potentiator/agonist assay; activation, % at 3.6 µM; 280 compounds, 20% hits; AID 1546; in the data active = activation above about 45%;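 also: cells challenged with NPY at its EC10 plus isoproterenol stimulus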
NPY-Y2 counter: potentiates or activates NPY-Y2, counter-screen for NPY-Y1 hits; AID 1649; shares compounds with NPY1 pot ag; HEK293-CNG cells, membrane-potential fluorescence (FLIPR), 1536-well; 280 compounds, 20% hits; activation, % at 3.6 µM; in the data active = activation above about 33%
NPY-Y1 ag: activates human NPY-Y1, counter-screen for NPY-Y1 potentiators. shares compounds with NPY1 pot ag. 280 compounds, 50% hits. HEK293 Y1-CNGC, membrane potential fluorescence, agonist mode. activation, % at 3.6 µM. AID 1697;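 active = percent activation above the mean of DMSO-only control wells plus 3 SD of those wells, cut at about 18% in these data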;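 also: cells challenged with isoproterenol plus Ro 20-1724 with no NPY in test wells; Y1 agonism lowers isoproterenol-driven cAMP and reduces probe fluorescence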
NPY-Y2 agonist: activates human NPY-Y2, counter-screen for NPY-Y1 hits; shares compounds with NPY1 pot ag; HEK293 Y2-CNGC, membrane potential fluorescence, agonist mode; 280 compounds, 67% hits; activation, % at 3.6 µM;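 active = activation above the solvent-only control wells' mean plus 3 SD, cut at about 11% in these data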;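 also: 0% = DMSO with isoproterenol and 100% = 40 nM NPY maximal response; agonism lowers cAMP so well fluorescence drops in active wells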
CNGC counter: counter-screen for NPY-Y1 potentiators or agonists: CNG channel inhibitors; shares compounds with NPY1 pot ag; HEK293-CNG parental, isoproterenol cAMP, membrane potential fluorescence; inhibition, % at 3.6 µM; 280 compounds, 42% hits; AID 1704;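 active = inhibition above the mean of stimulated solvent-only control wells plus 3 SD, cut at about 22% in these data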;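 also: 0% = isoproterenol-stimulated DMSO wells and 100% = unstimulated DMSO wells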
An asterisk follows results filed as active; . = no result given.

SMILES | NPY1 pot ag | NPY-Y2 antag | NPY-Y2 PAM-ag | NPY-Y1 antag | NPY-Y1 pot conf | NPY-Y2 counter | NPY-Y1 ag | NPY-Y2 agonist | CNGC counter
CCOC(=O)N1CCN(C(=O)CN(C2CCCCC2)S(=O)(=O)c2c(C)cc(C)cc2C)CC1 | 70.9* | 1.4 | -21.1 | 2.7 | -6.5 | -4.8 | -12.6 | 4.3 | -8.4
CCn1ccnc1CN1CCc2c([nH]c3ccccc23)C1C(C)(C)C (configuration not stated) | 34.2* | . | 14.6 | -5.0 | 16.2 | 11.0 | 7.5 | 21.9* | 11.5
O=[N+]([O-])c1cc(Br)c(O)c(/C=N/Nc2nnnn2-c2cccc3ccccc23)c1 | -1.6 | 2.9 | 4.6 | 13.1 | . | . | . | . | .
COc1cc(-c2noc(C)n2)cc(OC)c1OC | -6.5 | . | -4.0 | . | . | . | . | . | .
COc1cc(C(=O)Nc2cc(Cl)ccc2C)c(-n2cnnn2)cc1OC | 7.8 | 2.1 | 1.4 | 0.8 | . | . | . | . | .
CN(C)c1cc[n+](/C(C(=S)Nc2ccc(SC(F)F)cc2)=C(/[O-])c2ccccc2)cc1 | 9.3 | . | 7.4 | -0.5 | . | . | . | . | .
COCCN=c1scc(-c2ccco2)n1/N=C/c1ccc(O)c(O)c1O | 26.4 | . | 22.4 | 4.0 | . | . | . | . | .
Cc1cc2c(c(SCC(=O)NCCc3ccccc3)n1)C(=O)OC2 | 17.0 | 3.5 | 5.0 | -4.4 | . | . | . | . | .
Cc1ccc(S(=O)(=O)O/N=C2\CCCc3ccccc32)cc1 | -8.2 | 2.0 | -1.0 | 4.2 | . | . | . | . | .
OCCC1CN(CC#Cc2ccccc2)CCN1C1CCCC1 (configuration not stated) | 101.7* | . | -7.6 | 3.3 | -6.6 | -1.9 | -7.4 | -4.3 | -0.7
CCc1nnc(NC(=O)CSc2nc3cc(OC)ccc3cc2C)s1 | -10.1 | . | -4.9 | -3.5 | . | . | . | . | .
N#CC(C#N)=NNc1ccc([N+](=O)[O-])cc1 | 51.0* | . | 32.7 | . | 40.1 | 31.9 | 37.2* | 35.7* | 31.8*
Cc1nc(-c2cccc(-c3noc(C)n3)c2)no1 | 38.4* | 1.8 | -8.6 | 1.1 | -5.1 | -0.7 | -3.1 | -6.8 | -7.9
c1ccc(-n2ncc3c(N4CCN(CCOc5cccc6ccccc56)CC4)ncnc32)cc1 | -8.0 | 4.9 | 4.8 | 3.2 | . | . | . | . | .
O=C(Nc1ccccc1)C1CC=CCC1C(=O)OCC1CCCO1 (configuration not stated) | 54.6* | -0.3 | 10.3 | -1.5 | -3.2 | -6.4 | -1.3 | -1.2 | -0.6
Cc1cccc(N(CC(=O)NCc2ccco2)C(=O)CCC(=O)Nc2nccs2)c1 | -6.0 | . | -8.7 | 4.0 | . | . | . | . | .
CC(C)CC1NC(=O)N(Cc2nc3ccccc3s2)C1=O (configuration not stated) | 7.8 | . | 1.4 | . | . | . | . | . | .
CC(Oc1cc(C(F)(F)F)cc(C(F)(F)F)c1)C(=O)NC(N)=O (configuration not stated) | 49.4* | 3.0 | 23.6 | -12.9 | 45.6* | 28.6 | 34.1* | 31.8* | 35.6*
NS(=O)(=O)c1ccc(CCNc2ncnc3c2c(-c2ccccc2)cn3-c2ccc(F)cc2)cc1 | 104.8* | -0.6 | -6.6 | -6.0 | 6.4 | -2.1 | -5.1 | 2.7 | 4.5
CCOC(=O)/C=C/C(=O)Nc1ccc(Oc2ccccc2)cc1 | 38.6* | . | 6.0 | -10.5 | 17.9 | 11.9 | 16.5 | 18.8* | 25.2*
COc1ccc(/C=C/C(=O)O)cc1S(=O)(=O)N1CCC(C)CC1 | 10.1 | . | 9.5 | . | . | . | . | . | .
Cc1ccc2nsnc2c1S(=O)(=O)N1CCN(Cc2ccc3c(c2)OCO3)CC1 | -21.7 | 3.5 | -7.1 | 6.9 | . | . | . | . | .
CC(=O)Nc1ccc(S(=O)(=O)NCCSCc2cccc(Cl)c2)cc1 | 11.1 | 4.5 | 7.2 | -8.9 | . | . | . | . | .
N#Cc1c(NC(=O)c2ccc(Cn3cc(Br)cn3)o2)sc2c1CCCCC2 | 10.1 | 0.8 | -7.6 | -7.0 | . | . | . | . | .
O=C(NC(=S)NN1CCCCC1c1cccnc1)c1ccc(Cl)cc1Cl (configuration not stated) | -4.2 | . | -25.4 | . | . | . | . | . | .
SMILES | NPY1 pot ag | NPY-Y2 antag | NPY-Y2 PAM-ag | NPY-Y1 antag | NPY-Y1 pot conf | NPY-Y2 counter | NPY-Y1 ag | NPY-Y2 agonist | CNGC counter
Cc1ccc(-c2nnc(SCC(=O)NC3CCS(=O)(=O)C3)nc2-c2ccc(C)cc2)cc1 (configuration not stated) | 17.4 | 3.9 | 9.3 | -3.2 | . | . | . | . | .
O=C(O)c1cc(NC(=O)c2ccc(Cl)c([N+](=O)[O-])c2)cc(C(=O)O)c1 | 12.7 | . | 2.2 | -6.9 | . | . | . | . | .
O=C(Nc1ccccc1)/C(=C/c1ccccc1)c1ccccc1 | -3.1 | 9.4 | -10.0 | 6.1 | . | . | . | . | .
CN(C)S(=O)(=O)c1ccc(S(=O)(=O)N(Cc2ccco2)Cc2ccccc2Cl)cc1 | 38.3* | 11.8 | 20.4 | -9.6 | 0.3 | -3.2 | -8.2 | 0.1 | -14.2
CN(C)CCCNc1cc(C(C)(C)C)nc2c(-c3ccccc3)cnn12 | 55.0* | . | 26.6 | . | 41.4 | 34.5* | 25.0* | 19.7* | 34.7*
O=C1N=c2ccccc2=C1c1sc(=S)n(Cc2ccccc2Cl)c1O | 72.4* | . | -6.1 | . | 37.3 | 37.8* | 24.8* | 30.4* | 29.8*
N#Cc1cnc(NOCc2ccc(Cl)cc2)nc1 | 19.4 | . | 6.9 | 0.4 | . | . | . | . | .
Cc1cccc(Nc2c(-c3ccc(O)cc3)nc3ncccn23)c1 | 39.8* | . | 28.8 | -2.6 | 31.9 | 29.2 | 16.4 | 30.9* | 22.8*
COc1cc2c3c(c1)c(N=NC(N)=S)c(O)n3C(C)(C)C=C2C | 54.7* | . | 23.6 | . | 74.1* | 61.0* | 46.9* | 60.5* | 53.8*
Cn1c(CSCc2ccc(Cl)cc2Cl)n[nH]c1=S | 64.7* | . | -15.6 | 0.4 | -2.8 | 1.8 | -0.5 | 7.5 | -8.7
CC1(c2ccc3c(c2)OCO3)NC(=O)N(CC(=O)Nc2ccc(N3CCOCC3)cc2)C1=O (configuration not stated) | 37.1 | 2.1 | 1.2 | -2.9 | . | . | . | . | .
Cc1cccc2cc(CN(Cc3ccccc3)C(=O)N3CCOCC3)c3nnnn3c12 | 11.5 | 0.6 | 11.9 | 5.9 | . | . | . | . | .
N/C(=N\OC(=O)/C=C/c1ccccc1)c1ccccc1 | 105.4* | 8.7 | -8.4 | 5.6 | -13.3 | -10.6 | -2.9 | -3.8 | -6.5
O=C(Nc1cccc(S(=O)(=O)N2CCCC2)c1)c1ccc2ccccc2n1 | -3.6 | . | -15.6 | 12.3 | . | . | . | . | .
Cc1ccc(-c2nnc(-c3ccc(NC(=O)Cc4cccs4)cc3)o2)cc1 | 49.5* | 0.3 | -0.3 | 3.3 | -21.9 | -9.3 | -12.8 | 2.6 | -0.1
CCC(C)c1ccc(NC(=O)CN(C)CC(=O)Nc2cccc(OC)c2)cc1 (configuration not stated) | 5.7 | . | 13.8 | 4.0 | . | . | . | . | .
Cc1ccc(CN2C3=NCCCN3c3ccccc32)cc1 | -40.0 | 9.2 | -13.8 | 10.6 | . | . | . | . | .
Cc1cc(C)c(/C([O-])=C(/C(=S)Nc2ccc(SC(F)F)cc2)[n+]2ccccc2)cc1C | 40.2* | . | 26.8 | 0.7 | 69.2* | 46.6* | 51.8* | 52.1* | 55.5*
